Assay results published in ChEMBL document CHEMBL1136151, “Suzuki cross-coupling approaches to the synthesis of bioactive 3-substituted and 5-substituted-4-methoxy-6-methyl-2-pyrones” (Bioorg Med Chem Lett, 2003).

Test system: Aspergillus niger
Assay: Percent growth of Aspergillus niger after 7 days of incubation
Format: functional
Parameters: concentration or dose not given beside the values
How it was run: (§1)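 Fungal plate assay: pyrone dissolved in absolute EtOH at 10mg/mL and pipetted 2 cm offset from the centre of the plate containing the organism. EtOH alone served as control. Growth is recorded as percentage of the organism after 72 h and after 7 days of incubation.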

Compound | Growth [%]
CCCCC/C=C/c1c(OC)cc(C)oc1=O | 95
CCC/C=C/c1c(OC)cc(C)oc1=O | >95
COc1ccc(-c2c(OC)cc(=O)oc2C)cc1 | 90
CCCC/C=C/c1c(OC)cc(C)oc1=O | 91
COc1cc(C)oc(=O)c1-c1ccc(C=O)cc1 | >95
COc1ccc(-c2c(OC)cc(C)oc2=O)cc1 | 82
COc1cc(C)oc(=O)c1/C=C/c1ccccc1 | 100
CCCCC/C=C/c1cc(C)oc(=O)c1 | 94
CCCC/C=C/c1c(OC)cc(=O)oc1C | >95

Test system: Saccharomyces cerevisiae
Assay: Antimicrobial activity against Saccharomyces cerevisiae was determined after 48 hours of incubation
Format: functional
How it was run: (§2)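 Disk diffusion on yeast plates: cellulose disks carrying test compound, with an EtOH control. Incubation 48 h. The inhibition zone radius is recorded in mm.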

Compound | Activity [mm]
CCCCC/C=C/c1c(OC)cc(C)oc1=O | 0
CCC/C=C/c1c(OC)cc(C)oc1=O | 0
COc1ccc(-c2c(OC)cc(=O)oc2C)cc1 | 0
CCCC/C=C/c1c(OC)cc(C)oc1=O | 0
COc1cc(C)oc(=O)c1-c1ccc(C=O)cc1 | 0
COc1ccc(-c2c(OC)cc(C)oc2=O)cc1 | 0
COc1cc(C)oc(=O)c1/C=C/c1ccccc1 | 0
CCCCC/C=C/c1cc(C)oc(=O)c1 | 0
CCCC/C=C/c1c(OC)cc(=O)oc1C | 15

Test system: Thanatephorus cucumeris
Assay: Percent growth of Rhizoctonia solani after 7 days of incubation
Format: functional
Parameters: concentration or dose not given beside the values
How it was run: as §1

Compound | Growth [%]
CCCCC/C=C/c1c(OC)cc(C)oc1=O | 100
CCC/C=C/c1c(OC)cc(C)oc1=O | 100
COc1ccc(-c2c(OC)cc(=O)oc2C)cc1 | 100
CCCC/C=C/c1c(OC)cc(C)oc1=O | 100
COc1cc(C)oc(=O)c1-c1ccc(C=O)cc1 | 100
COc1ccc(-c2c(OC)cc(C)oc2=O)cc1 | 100
COc1cc(C)oc(=O)c1/C=C/c1ccccc1 | 100
CCCCC/C=C/c1cc(C)oc(=O)c1 | 100
CCCC/C=C/c1c(OC)cc(=O)oc1C | 93.4

Test system: Bacillus subtilis
Assay: Antimicrobial activity against Bacillus subtilis was determined after 96 hours of incubation
Format: functional
How it was run: (§3)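 Disk diffusion: cellulose disks loaded with test compound and placed on bacterial plates, with an EtOH control disk. Incubation 96 h. Read-out is the radius (mm) of the inhibition zone.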

Compound | Activity [mm]
CCCCC/C=C/c1c(OC)cc(C)oc1=O | 20
CCC/C=C/c1c(OC)cc(C)oc1=O | 18
COc1ccc(-c2c(OC)cc(=O)oc2C)cc1 | 14
CCCC/C=C/c1c(OC)cc(C)oc1=O | 19
COc1cc(C)oc(=O)c1-c1ccc(C=O)cc1 | 6
COc1ccc(-c2c(OC)cc(C)oc2=O)cc1 | 0
COc1cc(C)oc(=O)c1/C=C/c1ccccc1 | 0
CCCCC/C=C/c1cc(C)oc(=O)c1 | 18
CCCC/C=C/c1c(OC)cc(=O)oc1C | 17

Test system: Thanatephorus cucumeris
Assay: Percent growth of Rhizoctonia solani after 72 hours of incubation
Format: functional
Parameters: concentration or dose not given beside the values
How it was run: as §1

Compound | Growth [%]
CCCCC/C=C/c1c(OC)cc(C)oc1=O | 47
CCC/C=C/c1c(OC)cc(C)oc1=O | 44
COc1ccc(-c2c(OC)cc(=O)oc2C)cc1 | 69
CCCC/C=C/c1c(OC)cc(C)oc1=O | 43
COc1cc(C)oc(=O)c1-c1ccc(C=O)cc1 | 79
COc1ccc(-c2c(OC)cc(C)oc2=O)cc1 | 81
COc1cc(C)oc(=O)c1/C=C/c1ccccc1 | 92
CCCCC/C=C/c1cc(C)oc(=O)c1 | 38
CCCC/C=C/c1c(OC)cc(=O)oc1C | 41

Test system: Fusarium oxysporum
Assay: Percent growth of Fusarium oxysporum after 72 hours of incubation
Format: functional
Parameters: concentration or dose not given beside the values
How it was run: as §1

Compound | Growth [%]
CCCCC/C=C/c1c(OC)cc(C)oc1=O | 11
CCC/C=C/c1c(OC)cc(C)oc1=O | 8
COc1ccc(-c2c(OC)cc(=O)oc2C)cc1 | 11
CCCC/C=C/c1c(OC)cc(C)oc1=O | 8
COc1cc(C)oc(=O)c1-c1ccc(C=O)cc1 | 11
COc1ccc(-c2c(OC)cc(C)oc2=O)cc1 | 7
COc1cc(C)oc(=O)c1/C=C/c1ccccc1 | 11
CCCCC/C=C/c1cc(C)oc(=O)c1 | 2
CCCC/C=C/c1c(OC)cc(=O)oc1C | 7

Test system: Globisporangium mamillatum
Assay: Percent growth of Pythium mammillatum after 7 days of incubation
Format: functional
Parameters: concentration or dose not given beside the values
How it was run: as §1

Compound | Growth [%]
CCCCC/C=C/c1c(OC)cc(C)oc1=O | 100
CCC/C=C/c1c(OC)cc(C)oc1=O | 100
CCCC/C=C/c1c(OC)cc(C)oc1=O | 100
CCCCC/C=C/c1cc(C)oc(=O)c1 | 93
CCCC/C=C/c1c(OC)cc(=O)oc1C | 92

Test system: Schizosaccharomyces pombe
Assay: Antimicrobial activity against Schizosaccharomyces pombe was determined after 48 hours of incubation
Format: functional
How it was run: as §2

Compound | Activity [mm]
CCCCC/C=C/c1c(OC)cc(C)oc1=O | 0
CCC/C=C/c1c(OC)cc(C)oc1=O | 13
COc1ccc(-c2c(OC)cc(=O)oc2C)cc1 | 18
CCCC/C=C/c1c(OC)cc(C)oc1=O | 0
COc1cc(C)oc(=O)c1-c1ccc(C=O)cc1 | 0
COc1ccc(-c2c(OC)cc(C)oc2=O)cc1 | 0
COc1cc(C)oc(=O)c1/C=C/c1ccccc1 | 0
CCCCC/C=C/c1cc(C)oc(=O)c1 | 34
CCCC/C=C/c1c(OC)cc(=O)oc1C | 31

Test system: Globisporangium mamillatum
Assay: Percent growth of Pythium mammillatum after 72 hours of incubation
Format: functional
Parameters: concentration or dose not given beside the values
How it was run: as §1

Compound | Growth [%]
CCCCC/C=C/c1c(OC)cc(C)oc1=O | 42
CCC/C=C/c1c(OC)cc(C)oc1=O | 43
CCCC/C=C/c1c(OC)cc(C)oc1=O | 35
CCCCC/C=C/c1cc(C)oc(=O)c1 | 31
CCCC/C=C/c1c(OC)cc(=O)oc1C | 34

Test system: Globisporangium ultimum
Assay: Percent growth of Pythium ultimum after 72 hours of incubation
Format: functional
Parameters: concentration or dose not given beside the values
How it was run: as §1

Compound | Growth [%]
CCCCC/C=C/c1c(OC)cc(C)oc1=O | 61
CCC/C=C/c1c(OC)cc(C)oc1=O | 67
CCCC/C=C/c1c(OC)cc(C)oc1=O | 37
COc1cc(C)oc(=O)c1-c1ccc(C=O)cc1 | 100
COc1ccc(-c2c(OC)cc(C)oc2=O)cc1 | 100
COc1cc(C)oc(=O)c1/C=C/c1ccccc1 | 100
CCCCC/C=C/c1cc(C)oc(=O)c1 | 95
CCCC/C=C/c1c(OC)cc(=O)oc1C | 100

Test system: Escherichia coli
Assay: Antimicrobial activity against Escherichia coli was determined after 96 hours of incubation
Format: functional
How it was run: as §3

Compound | Activity [mm]
CCCCC/C=C/c1c(OC)cc(C)oc1=O | 0
CCC/C=C/c1c(OC)cc(C)oc1=O | 21
COc1ccc(-c2c(OC)cc(=O)oc2C)cc1 | 5
CCCC/C=C/c1c(OC)cc(C)oc1=O | 20
COc1cc(C)oc(=O)c1-c1ccc(C=O)cc1 | 6
COc1ccc(-c2c(OC)cc(C)oc2=O)cc1 | 0
COc1cc(C)oc(=O)c1/C=C/c1ccccc1 | 0
CCCCC/C=C/c1cc(C)oc(=O)c1 | 18
CCCC/C=C/c1c(OC)cc(=O)oc1C | 18

Test system: Candida albicans
Assay: Antimicrobial activity against Candida albicans was determined after 48 hours of incubation
Format: functional
How it was run: as §2

Compound | Activity [mm]
CCCCC/C=C/c1c(OC)cc(C)oc1=O | 0
CCC/C=C/c1c(OC)cc(C)oc1=O | 0
COc1ccc(-c2c(OC)cc(=O)oc2C)cc1 | 11
CCCC/C=C/c1c(OC)cc(C)oc1=O | 0
COc1cc(C)oc(=O)c1-c1ccc(C=O)cc1 | 0
COc1ccc(-c2c(OC)cc(C)oc2=O)cc1 | 0
COc1cc(C)oc(=O)c1/C=C/c1ccccc1 | 0
CCCCC/C=C/c1cc(C)oc(=O)c1 | 21
CCCC/C=C/c1c(OC)cc(=O)oc1C | 18

Test system: Globisporangium ultimum
Assay: Percent growth of Pythium ultimum after 7 days of incubation
Format: functional
Parameters: concentration or dose not given beside the values
How it was run: as §1

Compound | Growth [%]
CCCCC/C=C/c1c(OC)cc(C)oc1=O | 75
CCC/C=C/c1c(OC)cc(C)oc1=O | 80
CCCC/C=C/c1c(OC)cc(C)oc1=O | 57
COc1cc(C)oc(=O)c1-c1ccc(C=O)cc1 | 100
COc1ccc(-c2c(OC)cc(C)oc2=O)cc1 | 100
COc1cc(C)oc(=O)c1/C=C/c1ccccc1 | 100
CCCCC/C=C/c1cc(C)oc(=O)c1 | 100
CCCC/C=C/c1c(OC)cc(=O)oc1C | 100

Test system: Fusarium oxysporum
Assay: Percent growth of Fusarium oxysporum after 7 days of incubation
Format: functional
Parameters: concentration or dose not given beside the values
How it was run: as §1

Compound | Growth [%]
CCCCC/C=C/c1c(OC)cc(C)oc1=O | 56
CCC/C=C/c1c(OC)cc(C)oc1=O | 48
COc1ccc(-c2c(OC)cc(=O)oc2C)cc1 | 61
CCCC/C=C/c1c(OC)cc(C)oc1=O | 48
COc1cc(C)oc(=O)c1-c1ccc(C=O)cc1 | 60
COc1ccc(-c2c(OC)cc(C)oc2=O)cc1 | 60
COc1cc(C)oc(=O)c1/C=C/c1ccccc1 | 60
CCCCC/C=C/c1cc(C)oc(=O)c1 | 24
CCCC/C=C/c1c(OC)cc(=O)oc1C | 35

Test system: Staphylococcus aureus
Assay: Antimicrobial activity against Staphylococcus aureus was determined after 96 hours of incubation
Format: functional
How it was run: as §3

Compound | Activity [mm]
CCCCC/C=C/c1c(OC)cc(C)oc1=O | 0
CCC/C=C/c1c(OC)cc(C)oc1=O | 0
COc1ccc(-c2c(OC)cc(=O)oc2C)cc1 | 13
CCCC/C=C/c1c(OC)cc(C)oc1=O | 21
COc1cc(C)oc(=O)c1-c1ccc(C=O)cc1 | 0
COc1ccc(-c2c(OC)cc(C)oc2=O)cc1 | 0
COc1cc(C)oc(=O)c1/C=C/c1ccccc1 | 0
CCCCC/C=C/c1cc(C)oc(=O)c1 | 17
CCCC/C=C/c1c(OC)cc(=O)oc1C | 15

Test system: Aspergillus niger
Assay: Percent growth of Aspergillus niger after 72 hours of incubation
Format: functional
Parameters: concentration or dose not given beside the values
How it was run: as §1

Compound | Growth [%]
CCCCC/C=C/c1c(OC)cc(C)oc1=O | 90
CCC/C=C/c1c(OC)cc(C)oc1=O | 93
COc1ccc(-c2c(OC)cc(=O)oc2C)cc1 | 85
CCCC/C=C/c1c(OC)cc(C)oc1=O | 77
COc1cc(C)oc(=O)c1-c1ccc(C=O)cc1 | 83
COc1ccc(-c2c(OC)cc(C)oc2=O)cc1 | 70
COc1cc(C)oc(=O)c1/C=C/c1ccccc1 | >95
CCCCC/C=C/c1cc(C)oc(=O)c1 | 89
CCCC/C=C/c1c(OC)cc(=O)oc1C | 68

Test system: Botrytis cinerea
Assay: Percent growth of Botrytis cinerea after 72 hours of incubation
Format: functional
Parameters: concentration or dose not given beside the values
How it was run: as §1

Compound | Growth [%]
CCCCC/C=C/c1c(OC)cc(C)oc1=O | 53
CCC/C=C/c1c(OC)cc(C)oc1=O | 56
COc1ccc(-c2c(OC)cc(=O)oc2C)cc1 | 53
CCCC/C=C/c1c(OC)cc(C)oc1=O | 51
COc1cc(C)oc(=O)c1-c1ccc(C=O)cc1 | 65
COc1ccc(-c2c(OC)cc(C)oc2=O)cc1 | 62
COc1cc(C)oc(=O)c1/C=C/c1ccccc1 | 58
CCCCC/C=C/c1cc(C)oc(=O)c1 | 45
CCCC/C=C/c1c(OC)cc(=O)oc1C | 33

Test system: Botrytis cinerea
Assay: Percent growth of Botrytis cinerea after 7 days of incubation
Format: functional
Parameters: concentration or dose not given beside the values
How it was run: as §1

Compound | Growth [%]
CCCCC/C=C/c1c(OC)cc(C)oc1=O | 100
CCC/C=C/c1c(OC)cc(C)oc1=O | 100
COc1ccc(-c2c(OC)cc(=O)oc2C)cc1 | 100
CCCC/C=C/c1c(OC)cc(C)oc1=O | 100
COc1cc(C)oc(=O)c1-c1ccc(C=O)cc1 | 100
COc1ccc(-c2c(OC)cc(C)oc2=O)cc1 | 100
COc1cc(C)oc(=O)c1/C=C/c1ccccc1 | 100
CCCCC/C=C/c1cc(C)oc(=O)c1 | 100
CCCC/C=C/c1c(OC)cc(=O)oc1C | 100
